Assay outcomes from PubChem.
Rpn11 block – inhibitors of human proteasome Rpn11; O00487; AID 588493; 360,000 compounds, 0.59% hits; calls only at 20 µM; human 26S proteasome, Ub4-pepOG fluorescence polarization; 20S core pre-blocked with epoxomicin;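 active means inhibition at 20 µM, scaled to each plate's controls, above about 33%, limit read from the data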
Target sequence (O00487 whole entry, looked up): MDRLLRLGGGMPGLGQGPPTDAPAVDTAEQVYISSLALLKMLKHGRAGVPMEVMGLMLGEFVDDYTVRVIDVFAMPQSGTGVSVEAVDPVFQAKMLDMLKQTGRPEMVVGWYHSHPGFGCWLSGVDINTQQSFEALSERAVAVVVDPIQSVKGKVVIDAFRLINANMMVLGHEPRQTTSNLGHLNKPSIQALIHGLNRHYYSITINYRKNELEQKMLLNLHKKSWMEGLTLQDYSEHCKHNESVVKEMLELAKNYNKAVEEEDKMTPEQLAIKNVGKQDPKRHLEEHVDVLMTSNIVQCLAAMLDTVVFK
CRFR2-BP antag – antagonists of CRF-binding protein/CRF-R2 receptor complex; HEK293 CRF-R2/CRF-BP, CRF-induced calcium fluorescence; inhibition, % at 11.8 µM; 350,000 compounds, 0.59% hits;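 active means inhibition of the ligand-induced calcium signal above about 50% at the single tested concentration, limit read from the data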
CSN deneddyl inh – blocks human CSN-mediated cullin deneddylation; Q92905; 360,000 compounds, 0.38% hits; inhibition, % at 12.5 µM; Purified CSN, SCF-Nedd8-OG deneddylation, fluorescence polarization;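 active means pattern-corrected inhibition above about 35%, with an unprinted fluorescence ratio check between 0.5 and 1.5, limit read from the data, passing the limit was not always enough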
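Schedule: reaction 90 min, room temperature / Assay system: HEK293T-derived human Csn5 enzyme / Input: Csn5 at 0.24 nM final / Measure: inhibition of Csn5 cleavage, % / Control set: substrate-only high control, full reaction low control / Technique: fluorescence polarization of the substrate / Buffer or medium: Tris/NaCl/DTT buffer, pH 7.5 / Reagent: SCFSkp2-Nedd8OG substrate at 10 nM final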
CRFR2-BP ag – agonists of human CRF-binding protein/CRF-R2 receptor complex | 350,000 compounds, 0.46% hits | activation, % at 13.2 µM | HEK293 CRF-R2/CRF-BP, calcium dye fluorescence (FLIPR); percent of saturating CRF peptide response;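 active means activation of at least 50%, plus an integration ratio under a set limit after plate pattern correction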
HNF4A DNA FP – change in binding of human HNF4 alpha to DNA; 360,000 compounds, 0.3% hits; activity change, % at 10 µM; P41235; HNF4a-FITC DNA binding, fluorescence polarization, 1 h; in the data active means activity change above about 30%, passing the limit was not always enough
TPT1 inhibitor – C. albicans TPT1 enzyme inhibition; recombinant caTPT1, FP RNA substrate dephosphorylation; inhibition, % at 5 µM; 300,000 compounds, 0.81% hits;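 active means inhibition above the mean of all tested compounds plus 3 SD, set per screening campaign, cut at about 24% in these data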
caTPT1 confirm – TPT1 (C. albicans) inhibition, confirmation; 2,400 compounds, 74% hits; inhibition, % at 5 µM; shares compounds with TPT1 inhibitor; AID 2149; recombinant caTPT1, fluorescence polarization, RNase T1 coupled;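 active means inhibition above the primary screen limit, the mean inhibition of all tested compounds plus 3 SD, cut at about 25% in these data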
RNase T1 inh – counter-screen for TPT1 inhibitors: inhibitors of Aspergillus oryzae RNase T1; shares compounds with TPT1 inhibitor; RNase T1 cleavage, fluorescence polarization, 1536-well; inhibition, % at 5 µM; 2,400 compounds, 83% hits;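 active means inhibition above the solvent-only control well mean plus 3 SD, limit set per screening run, cut at about 23% in these data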;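 further: inhibitors block cleavage so intact labeled substrate keeps polarization high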
Target sequence (P00651 whole entry, looked up): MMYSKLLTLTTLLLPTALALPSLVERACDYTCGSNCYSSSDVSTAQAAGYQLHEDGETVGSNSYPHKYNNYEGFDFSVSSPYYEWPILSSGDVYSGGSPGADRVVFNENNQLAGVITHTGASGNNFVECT
Numbers stand for hits; . = inactive; / = not tested or not shown. Rows were chosen to be rich in hits. Some 2.3% of all compounds tested hit in one or more screens of this group.

SMILES	Rpn11 block	CRFR2-BP antag	CSN deneddyl inh	CRFR2-BP ag	HNF4A DNA FP	TPT1 inhibitor	caTPT1 confirm	RNase T1 inh
O=C(O)Cn1cc(/C=C2\C(=O)NC(=O)N(c3ccc(Cl)cc3)C2=O)c2ccccc21	.	.	.	.	.	40	42	53
CCOc1cc(/C=C2\C(=O)NC(=O)N(CCc3ccc(F)cc3)C2=O)ccc1O	.	.	.	.	.	30	39	.
CCC(CC)NC1CCCCC1OC (centres undefined)	.	.	.	.	.	.	/	/
Cc1cccc(N2C(=O)NC(=O)/C(=C\c3cccn3-c3ccc(Cl)cc3)C2=O)c1	.	.	.	.	.	.	/	/
O=C(O)Cn1cc(C=C2C(=O)NC(=O)NC2=O)c2ccccc21	.	.	.	.	.	.	/	/
COc1ccc2[nH]cc(CCN)c2c1	.	.	.	.	.	.	/	/
CCCCn1c(O)c(/C=N/NC(=O)c2ccncc2)c(=O)[nH]c1=S	/	.	.	.	48	30	.	29
Cc1ccnc(NS(=O)(=O)c2ccc(N=Cc3c(O)n(C)c(=O)n(C)c3=O)cc2)n1	.	.	.	.	.	85	62	77
Cn1c(O)c(/C=C/C=Nc2ccccc2)c(=O)n(C)c1=O	/	.	56	85	86	104	111	118
O=C1NC(=O)N(Cc2ccc(F)cc2)C(=O)/C1=C/c1cccs1	.	.	.	.	.	.	/	/
Cc1nn(Cc2ccccc2)c(C)c1C(=O)OCC(=O)NCc1ccco1	.	.	.	.	.	.	/	/
O=c1[nH]c(=O)n(CCC2=CCCCC2)c(O)c1C=NCCCn1ccnc1	.	.	.	.	.	.	/	/
CCn1c(O)c(C=Nc2cc(Cl)ccc2Cl)c(=O)n(CC)c1=O	.	.	.	.	.	.	/	/
Cn1c(O)c(/C=N/NC(=O)c2ccncc2)c(=O)[nH]c1=S	.	.	.	.	.	.	/	/
O=C1NC(=O)N(Cc2ccc(F)cc2)C(=O)/C1=C\c1ccoc1	/	.	.	.	60	163	67	81
C=CCn1cc(C=C2C(=O)NC(=O)NC2=O)c2ccccc21	.	.	.	.	.	25	40	52
CN1C(=O)C(=Cc2sc(=O)n(-c3ccccc3)c2N(C)C)C(=O)N(C)C1=O	/	.	.	.	.	42	53	71
COC(=O)CC1(CC(=O)OC)C(=O)NC(=O)NC1=O	.	.	.	.	.	.	/	/
Cc1ccc(-n2c(O)c(/C=N/NC(=O)c3ccncc3)c(=O)[nH]c2=O)cc1	.	.	.	.	.	30	47	56
C=CCn1c(=O)c(C=Nc2cccnc2Cl)c(O)n(CCCC)c1=O	.	.	.	.	.	44	.	23
Nc1c(C(=O)NCC2CCCO2)c2nc3ccccc3nc2n1Cc1ccco1 (centres undefined)	.	.	.	.	.	.	/	/
Cc1cccc(N2C(=O)NC(=O)/C(=C/c3ccc([N+](=O)[O-])o3)C2=O)c1	/	.	/	.	/	28	.	.
CCN(CC)c1ccc(/C=N/c2sc3c(c2C#N)C2CCN3CC2)c(O)c1	/	.	.	171	.	161	146	133
CN(C)c1ccc(/C=C2\C(=O)NC(=O)N(Cc3ccc(F)cc3)C2=O)cc1	.	.	.	.	.	29	48	68
COc1ccc2[nH]c3c(c2c1)CCN=C3C	.	.	.	.	.	33	.	.
O=c1[nH]c(=O)n(CCc2ccc(F)cc2)c(O)c1C=NCCCn1ccnc1	.	.	.	.	.	39	33	44
CCCCN1C(=O)NC(=O)/C(=C/c2cnc(SC)nc2)C1=O	.	.	.	.	.	.	/	/
CN(C)/C=C1/C(=O)NC(=O)N(CCNc2ncc(C(F)(F)F)cc2Cl)C1=O	.	.	.	.	.	29	.	34
Cc1ccc(/C=C2/C(=O)NC(=O)N(Cc3ccc(F)cc3)C2=O)o1	/	/	/	/	/	35	.	26
